Laboratory results as given in ChEMBL document CHEMBL3407470, “Synthesis, biological evaluation and 3D-QSAR studies of novel 5-phenyl-1H-pyrazol cinnamamide derivatives as novel antitubulin agents” (Eur J Med Chem, 2015).

Molecular target: Tubulin (Bos taurus, UniProt Q6B856+Q862L2+Q862F3)
Experiment: Inhibition of bovine brain tubulin polymerization incubated for 20 mins by spectrophotometry
Details: not given

| SMILES | IC50 [nM] | pIC50 |
| --- | --- | --- |
| O=C(/C=C/c1ccc(Cl)cc1)Nc1cc(-c2ccc(Br)cc2)[nH]n1 | 1950 | 5.71 |
| COc1ccc(/C=C/C(=O)Nc2cc(-c3ccc(Br)cc3)[nH]n2)cc1 | 1350 | 5.87 |
| O=C(/C=C/c1ccc(C(F)(F)F)cc1)Nc1cc(-c2ccc(Br)cc2)[nH]n1 | 1020 | 5.991 |

The remaining lines, values ahead:

| IC50 [nM] | pIC50 | SMILES |
| --- | --- | --- |
| 1340 | 5.873 | O=C(/C=C\c1ccc(C(F)(F)F)cc1)Nc1cc(-c2ccccc2)[nH]n1 |
| 2360 | 5.627 | O=C(/C=C/c1ccc(Br)cc1)Nc1cc(-c2ccccc2)[nH]n1 |
| 3120 | 5.506 | Cc1ccc(-c2cc(NC(=O)/C=C/c3ccccc3)n[nH]2)cc1 |
| 2140 | 5.67 | O=C(/C=C/c1ccc(Br)cc1)Nc1cc(-c2ccc(Br)cc2)[nH]n1 |
| 1780 | 5.75 | O=C(/C=C\c1ccc(F)cc1)Nc1cc(-c2ccc(Br)cc2)[nH]n1 |
| 1560 | 5.807 | O=C(/C=C/c1ccc([N+](=O)[O-])cc1)Nc1cc(-c2ccccc2)[nH]n1 |
| 3360 | 5.474 | Cc1ccc(/C=C/C(=O)Nc2cc(-c3ccc(C)cc3)[nH]n2)cc1 |
| 2060 | 5.686 | O=C(/C=C/c1ccc(Cl)cc1)Nc1cc(-c2ccccc2)[nH]n1 |

Tested on: not listed separately
Experiment: Antiproliferative activity against mouse B16F10 cells after 48 hrs by MTT assay
Type: functional, cell-based
Details: B16-F10, 48 h
How it was run: (§1)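 Cells grown to log phase in RPMI 1640 with 10% FBS, seeded at 2×10^4 cells/mL and allowed 24 h at 37 °C, 5% CO₂ before treatment. Compounds at pre-set concentrations, colchicine and CA-4 as references, exposed 48 h. MTT added (2.5 mg/mL in PBS) for 4 h, then SDS/isobutyl alcohol/HCl extraction overnight; OD at 570 nm. Triplicate wells per concentration; values averaged from at least three separate runs.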

| SMILES | IC50 [nM] |
| --- | --- |
| COc1cc2c(c(OC)c1OC)-c1ccc(OC)c(=O)cc1[C@@H](NC(C)=O)CC2 [COLCHICINE] | 480 |
| O=C(/C=C\c1ccc(C(F)(F)F)cc1)Nc1cc(-c2ccccc2)[nH]n1 | 640 |
| O=C(/C=C/c1ccc(Cl)cc1)Nc1cc(-c2ccc(Br)cc2)[nH]n1 | 1080 |
| COc1ccc(/C=C/C(=O)Nc2cc(-c3ccc(Br)cc3)[nH]n2)cc1 | 770 |
| O=C(/C=C/c1ccc(Br)cc1)Nc1cc(-c2ccccc2)[nH]n1 | 1380 |
| Cc1ccc(-c2cc(NC(=O)/C=C/c3ccccc3)n[nH]2)cc1 | 1680 |
| COc1ccc(/C=C\c2cc(OC)c(OC)c(OC)c2)cc1O [COMBRETASTATIN A4] | 420 |
| O=C(/C=C/c1ccc(Br)cc1)Nc1cc(-c2ccc(Br)cc2)[nH]n1 | 1280 |
| O=C(/C=C\c1ccc(F)cc1)Nc1cc(-c2ccc(Br)cc2)[nH]n1 | 850 |
| O=C(/C=C/c1ccc([N+](=O)[O-])cc1)Nc1cc(-c2ccccc2)[nH]n1 | 720 |
| O=C(/C=C/c1ccc(C(F)(F)F)cc1)Nc1cc(-c2ccc(Br)cc2)[nH]n1 | 570 |
| Cc1ccc(/C=C/C(=O)Nc2cc(-c3ccc(C)cc3)[nH]n2)cc1 | 1750 |
| O=C(/C=C/c1ccc(Cl)cc1)Nc1cc(-c2ccccc2)[nH]n1 | 1270 |

Tested on: MCF7
Experiment: Induction of cell cycle arrest in human MCF7 cells assessed as accumulation at S phase at 2 ug/ml after 24 hrs by flow cytometry (reference value: 14.58%)
Type: functional
Details: not given
How it was run: (§2)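 MCF-7 cells exposed 24 h to the compound at 1 and 2 μg/mL. Phase distribution (G0/G1, S, G2/M) was measured by flow cytometry and reported as percentage of cells in each phase.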

| SMILES | Activity [%] |
| --- | --- |
| O=C(/C=C/c1ccc(C(F)(F)F)cc1)Nc1cc(-c2ccc(Br)cc2)[nH]n1 | 16.28 |

Tested on: MCF7
Experiment: Induction of cell cycle arrest in human MCF7 cells assessed as accumulation at G2/M phase after 24 hrs by flow cytometry (reference value: 25.67%)
Type: functional
Details: not given
How it was run: as §2

| SMILES | Activity [%] |
| --- | --- |
| COc1cc2c(c(OC)c1OC)-c1ccc(OC)c(=O)cc1[C@@H](NC(C)=O)CC2 [COLCHICINE] | 80.62 |

Tested on: MCF7
Experiment: Induction of cell cycle arrest in human MCF7 cells assessed as accumulation at G2/M phase at 1 ug/ml after 24 hrs by flow cytometry (reference value: 25.67%)
Type: functional
Details: not given
How it was run: as §2

| SMILES | Activity [%] |
| --- | --- |
| O=C(/C=C/c1ccc(C(F)(F)F)cc1)Nc1cc(-c2ccc(Br)cc2)[nH]n1 | 45.55 |

Tested on: MCF7
Experiment: Induction of cell cycle arrest in human MCF7 cells assessed as accumulation at G2/M phase after 24 hrs by flow cytometry
Type: functional, cell-based
Details: not given
How it was run: as §2

| SMILES | Activity |
| --- | --- |
| O=C(/C=C/c1ccc(C(F)(F)F)cc1)Nc1cc(-c2ccc(Br)cc2)[nH]n1 | Dose-dependent effect |

Tested on: A549
Experiment: Antiproliferative activity against human A549 cells after 48 hrs by MTT assay
Type: functional, cell-based
Details: A549, 48 h
How it was run: as §1

| SMILES | IC50 [nM] |
| --- | --- |
| COc1cc2c(c(OC)c1OC)-c1ccc(OC)c(=O)cc1[C@@H](NC(C)=O)CC2 [COLCHICINE] | 580 |
| O=C(/C=C/c1ccc(Cl)cc1)Nc1cc(-c2ccc(Br)cc2)[nH]n1 | 1210 |
| COc1ccc(/C=C/C(=O)Nc2cc(-c3ccc(Br)cc3)[nH]n2)cc1 | 820 |
| COc1ccc(/C=C\c2cc(OC)c(OC)c(OC)c2)cc1O [COMBRETASTATIN A4] | 460 |
| O=C(/C=C/c1ccc(C(F)(F)F)cc1)Nc1cc(-c2ccc(Br)cc2)[nH]n1 | 620 |

Other lines, results leading:

| IC50 [nM] | SMILES |
| --- | --- |
| 880 | O=C(/C=C\c1ccc(C(F)(F)F)cc1)Nc1cc(-c2ccccc2)[nH]n1 |
| 1460 | O=C(/C=C/c1ccc(Br)cc1)Nc1cc(-c2ccccc2)[nH]n1 |
| 1670 | Cc1ccc(-c2cc(NC(=O)/C=C/c3ccccc3)n[nH]2)cc1 |
| 1360 | O=C(/C=C/c1ccc(Br)cc1)Nc1cc(-c2ccc(Br)cc2)[nH]n1 |
| 930 | O=C(/C=C\c1ccc(F)cc1)Nc1cc(-c2ccc(Br)cc2)[nH]n1 |
| 970 | O=C(/C=C/c1ccc([N+](=O)[O-])cc1)Nc1cc(-c2ccccc2)[nH]n1 |
| 1880 | Cc1ccc(/C=C/C(=O)Nc2cc(-c3ccc(C)cc3)[nH]n2)cc1 |
| 1390 | O=C(/C=C/c1ccc(Cl)cc1)Nc1cc(-c2ccccc2)[nH]n1 |

Tested on: MCF7
Experiment: Induction of cell cycle arrest in human MCF7 cells assessed as accumulation at S phase after 24 hrs by flow cytometry (reference value: 14.58%)
Type: functional
Details: not given
How it was run: as §2

| SMILES | Activity [%] |
| --- | --- |
| COc1cc2c(c(OC)c1OC)-c1ccc(OC)c(=O)cc1[C@@H](NC(C)=O)CC2 [COLCHICINE] | 12.44 |

Tested on: MCF7
Experiment: Antiproliferative activity against human MCF7 cells after 48 hrs by MTT assay
Type: functional, cell-based
Details: MCF7, 48 h
How it was run: as §1

| SMILES | IC50 [nM] |
| --- | --- |
| COc1cc2c(c(OC)c1OC)-c1ccc(OC)c(=O)cc1[C@@H](NC(C)=O)CC2 [COLCHICINE] | 390 |
| O=C(/C=C/c1ccc(Cl)cc1)Nc1cc(-c2ccc(Br)cc2)[nH]n1 | 770 |
| COc1ccc(/C=C/C(=O)Nc2cc(-c3ccc(Br)cc3)[nH]n2)cc1 | 590 |
| COc1ccc(/C=C\c2cc(OC)c(OC)c(OC)c2)cc1O [COMBRETASTATIN A4] | 210 |
| O=C(/C=C/c1ccc(C(F)(F)F)cc1)Nc1cc(-c2ccc(Br)cc2)[nH]n1 | 350 |

More lines, now with the values ahead:

| IC50 [nM] | SMILES |
| --- | --- |
| 540 | O=C(/C=C\c1ccc(C(F)(F)F)cc1)Nc1cc(-c2ccccc2)[nH]n1 |
| 1240 | O=C(/C=C/c1ccc(Br)cc1)Nc1cc(-c2ccccc2)[nH]n1 |
| 1630 | Cc1ccc(-c2cc(NC(=O)/C=C/c3ccccc3)n[nH]2)cc1 |
| 920 | O=C(/C=C/c1ccc(Br)cc1)Nc1cc(-c2ccc(Br)cc2)[nH]n1 |
| 640 | O=C(/C=C\c1ccc(F)cc1)Nc1cc(-c2ccc(Br)cc2)[nH]n1 |
| 630 | O=C(/C=C/c1ccc([N+](=O)[O-])cc1)Nc1cc(-c2ccccc2)[nH]n1 |
| 1720 | Cc1ccc(/C=C/C(=O)Nc2cc(-c3ccc(C)cc3)[nH]n2)cc1 |
| 970 | O=C(/C=C/c1ccc(Cl)cc1)Nc1cc(-c2ccccc2)[nH]n1 |

Tested on: MCF7
Experiment: Induction of cell cycle arrest in human MCF7 cells assessed as accumulation at G2/M phase at 2 ug/ml after 24 hrs by flow cytometry (reference value: 25.67%)
Type: functional
Details: not given
How it was run: as §2

| SMILES | Activity [%] |
| --- | --- |
| O=C(/C=C/c1ccc(C(F)(F)F)cc1)Nc1cc(-c2ccc(Br)cc2)[nH]n1 | 76.95 |

Tested on: MCF7
Experiment: Induction of cell cycle arrest in human MCF7 cells assessed as accumulation at G0/G1 phase at 2 ug/ml after 24 hrs by flow cytometry (reference value: 59.75%)
Type: functional
Details: not given
How it was run: as §2

| SMILES | Activity [%] |
| --- | --- |
| O=C(/C=C/c1ccc(C(F)(F)F)cc1)Nc1cc(-c2ccc(Br)cc2)[nH]n1 | 6.77 |

Tested on: MCF7
Experiment: Induction of cell cycle arrest in human MCF7 cells assessed as accumulation at S phase at 1 ug/ml after 24 hrs by flow cytometry (reference value: 14.58%)
Type: functional
Details: not given
How it was run: as §2

| SMILES | Activity [%] |
| --- | --- |
| O=C(/C=C/c1ccc(C(F)(F)F)cc1)Nc1cc(-c2ccc(Br)cc2)[nH]n1 | 18.46 |

Tested on: MCF7
Experiment: Induction of cell cycle arrest in human MCF7 cells assessed as accumulation at G0/G1 phase at 1 ug/ml after 24 hrs by flow cytometry (reference value: 59.75%)
Type: functional
Details: not given
How it was run: as §2

| SMILES | Activity [%] |
| --- | --- |
| O=C(/C=C/c1ccc(C(F)(F)F)cc1)Nc1cc(-c2ccc(Br)cc2)[nH]n1 | 35.99 |

Tested on: MCF7
Experiment: Induction of cell cycle arrest in human MCF7 cells assessed as accumulation at G0/G1 phase after 24 hrs by flow cytometry (reference value: 59.75%)
Type: functional
Details: not given
How it was run: as §2

| SMILES | Activity [%] |
| --- | --- |
| COc1cc2c(c(OC)c1OC)-c1ccc(OC)c(=O)cc1[C@@H](NC(C)=O)CC2 [COLCHICINE] | 6.94 |
